Columns and labels:
Hepatoma cell line = experiment: The compound was tested for antiviral activity against Hepatitis B virus in human hepatoma cells.; format: functional; details: read-out: ED50 (the source's name)
Method in brief: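 HBV-carrying human hepatoma 2.2.15 cells, six-day-old cultures in MEM with Earle's salts and 10% FBS, given varying drug concentrations for 3 days, medium renewed with same drug for a further 3 days; virions in harvested medium PEG-precipitated, viral DNA measured by Southern analysis against untreated controls; ED50 = 50% inhibition.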

MT2 = experiment: The compound was tested for antiviral activity against HIV-1 in MT-2 cells; format: functional, Homo sapiens; details: read-out: ED50 (the source's name)
Method in brief: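 MT-2 cells (1 × 10^4/well, triplicate) in RPMI 1640 with 10% dialysed FBS infected with HIV-1 HTLV-IIIB at 0.1 TCID50/cell (0.01 for one compound), immediately added to serial drug dilutions; after 5 days, MTT read at A595; % protection versus infected and uninfected no-drug controls; ED50 from log plots.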

CCRF-CEM [1] = experiment: In vitro cytotoxicity against human CCRF-CEM T-lymphoblastic leukemia cells was determined; format: functional, cell-based
Method in brief: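 CCRF-CEM suspension cultures in RPMI 1640 plus 10% horse serum, 37 °C, 5% CO2; exponential-phase cells at 2 × 10^4 cells/mL given various concentrations; cell numbers counted after 3 days versus drug-free control; 50% value read from plot of cell number against concentration.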

CCRF-CEM [2] = experiment: Concentration of compound required to inhibit the synthesis of mitochondrial DNA (mt DNA) in human CCRF-CEM T-lymphoblastic leukemia cells; format: functional, cell-based
Method in brief: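 CEM cells exposed to varying drug concentrations, collected, washed in PBS, lysed in 10 mM Tris-HCl pH 7.0 by freeze-thaw; RNase A (10 μg/mL final) then proteinase K for 1 h; DNA blotted onto nylon after NaI addition and boiling 10 min. IC50 = concentration inhibiting mt DNA synthesis by 50%.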

[3] = Homo sapiens, Hepatoma cell line

| SMILES | EC50 (Hepatoma cell line) | EC50 (MT2) | IC50 (CCRF-CEM [1]; Homo sapiens, CCRF-CEM) | EC50 (Hepatoma cell line; [3]) | EC50 (MT2; Homo sapiens, MT2) | IC50 (CCRF-CEM [2]; ccrf-cem) | IC50 (CCRF-CEM [1]; ccrf-cem) | IC50 (CCRF-CEM [2]; Homo sapiens, CCRF-CEM) |
| --- | --- | --- | --- | --- | --- | --- | --- | --- |
| Nc1ccn([C@H]2CC[C@@H](CO)O2)c(=O)n1 (stereo in doubt; form 2) [ZALCITABINE] | 5 µM | > 100 µM | – | – | – | – | – | – |
| O=c1ccn(C2CCC(CO)O2)c(=O)[nH]1 (stereo not drawn) | – | – | > 100 µM | > 100 µM | > 100 µM | – | – | – |
| Nc1nc(=O)n([C@H]2CC[C@H](CO)O2)cc1F | – | – | > 100 µM | 0.5 µM | 6 µM | – | – | – |
| Nc1ccn([C@H]2CC[C@@H](CO)O2)c(=O)n1 (stereo in doubt; form 1) [ZALCITABINE] | 2.8 µM | 1.5 µM | – | – | – | 0.022 µM | 28 µM | – |
| Cc1cn([C@@H]2CC[C@H](CO)O2)c(=O)[nH]c1=O | – | – | – | > 10 µM | > 100 µM | – | – | – |
| Nc1nc(=O)n([C@@H]2CC[C@H](CO)O2)cc1F (stereo in doubt; form 2) | 0.01 µM | 0.5 µM | – | – | – | – | 67 µM | > 100 µM |
| O=c1[nH]c(=O)n(C2CCC(CO)O2)cc1F (stereo not drawn) | – | – | > 100 µM | > 10 µM | > 100 µM | – | – | – |
| Nc1nc(=O)n([C@@H]2CC[C@H](CO)O2)cc1F (stereo in doubt; form 1) | 10 µM | 2 µM | – | – | – | – | 2 µM | – |
| Nc1ccn([C@H]2CC[C@@H](CO)O2)c(=O)n1 (stereo in doubt; form 3) [ZALCITABINE] | 0.01 µM | 5 µM | – | – | – | > 100 µM | 70 µM | – |
